One data set relates to MSSA ATCC 25923. The data set is described as follows: MIC, drug susceptibility assay. The format is cell-based, Staphylococcus aureus. Conditions: 18 h, 37 °C, visual inspection.
The nature of data set [1]: Mouse pharmacokinetic study. The format is in vivo. Conditions: CD-1 mice, oral 25 mg/kg, 0.5-5 h. The method in brief:
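Two female CD-1 mice received one oral 25 mg/kg dose in 20% DMA/80% PEG300. K2EDTA blood was taken pre-dose and at 0.5, 1, 3 and 5 h, and plasma was stored at −80 °C. Samples were precipitated with acetonitrile/methanol containing a verapamil internal standard and analysed by LC-MS/MS in MRM positive mode. Standard curves were made in CD-1 plasma, and QCs had to fall within 20% of nominal.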

Data set [2] deals with S. aureus LAC yceI::Tn pLL39_yceI. The data set is described as follows: MIC. Format: cell-based, Staphylococcus aureus. Conditions: genotype yceI::Tn pLL39_yceI, LAC background.
Data set [3] has as its system S. aureus LAC yceI::Tn pLL39_yceI1. The data set is described as follows: MIC. Format: cell-based, Staphylococcus aureus. Conditions: genotype yceI::Tn pLL39_yceI1, LAC background.
Data set [4] deals with S. aureus LAC yceI::Tn pLL39_yceI3. The data set is described as follows: MIC. Format: cell-based, Staphylococcus aureus. Conditions: genotype yceI::Tn pLL39_yceI3, LAC background.
The test system of another data set is LAC pEPSA5. The data set is described as follows: MIC. The format is cell-based, Staphylococcus aureus. The method in brief: (§1)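 LAC strains carried empty pEPSA5 or pEPSA5_yceI (yceI under a xylose-inducible promoter). They were grown overnight with or without xylose induction; for the azoR overexpression set, pEPSA strains were cultured with 1% xylose. The 1/1000 inoculum went into Mueller-Hinton broth with serial compound dilutions, incubated statically at 37 °C for 18 h. Values represent three independent experiments.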

The next data set relates to LAC pEPSA5_yceI. The data set is described as follows: MIC. Format: cell-based, Staphylococcus aureus. Conditions: for MIC: LAC pEPSA5_yceI. The method in brief: as §1
Another data set concerns LAC. The data set is described as follows: MIC. The format is cell-based, Staphylococcus aureus. Conditions: genotype LAC. In short, it runs like this:
(§2)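 Overnight cultures were grown in 5 mL Mueller-Hinton at 37 °C with shaking at 200 rpm. They were diluted 1/1000 into 96-well plates holding serial dilutions of test compound in Mueller-Hinton broth. Plates were sealed against drying and incubated statically at 37 °C for 18 h before reading. All strains are isogenic and in the LAC background.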

Another data set concerns LAC yceI::Tn. The data set is described as follows: MIC. The format is cell-based, Staphylococcus aureus. Conditions: genotype yceI::Tn, LAC background. In short, it runs like this: as §2
The next data set relates to LAC pEPSA5_azoR. The data set is described as follows: MIC. Format: cell-based, Staphylococcus aureus. Conditions: cultured with 1% xylose. The method in brief: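 pEPSA vector strains were cultured with 1% xylose for induction. Overnight Mueller-Hinton cultures (37 °C, 200 rpm) were diluted 1/1000 into serial dilutions of test compound in Mueller-Hinton broth in 96-well plates. Plates were incubated statically at 37 °C for 18 h. Values are representative of three independent experiments.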

Another data set relates to LAC yceI::Tn pCM28_azoR. The data set is described as follows: MIC. The format is cell-based, Staphylococcus aureus. The method in brief: as §2
In a further data set the test system is LAC yceI::Tn azoR2 pCM28. The data set is described as follows: MIC. The format is cell-based, Staphylococcus aureus. In short, it runs like this:
as §2

Another data set concerns LAC yceI::Tn azoR3 pCM28. The data set is described as follows: MIC. Format: cell-based, Staphylococcus aureus. In short, it runs like this: as §2
For data set [5], the system named is LAC yceI::Tn azoR3 pCM28_azoR. The data set is described as follows: MIC. The format is cell-based, Staphylococcus aureus. In short, it runs like this:
as §2

Converted amounts (≈) assume the structure as drawn. “And” between values parts separate entries of the source, which are not always exact repeats. Identical values can stand only once. Bounds are passed on as bounds.

Here are results for one compound from publication PMC8591627 (ACS infectious diseases, 2021).

The MIC is the lowest concentration that inhibits growth of the organism. In the case of `O=C(Nc1cc(Cl)cc2cccnc12)c1ccc([N+](=O)[O-])s1` [JSF-3151], the “half-life t1/2 in mouse liver microsomes” value came out at 1.46 min. In the data set on MSSA ATCC 25923, the “MSSA ATCC 25923 MIC” value is 1.6 μg/mL and 4.8 μM. In the data set on MSSA ATCC 25923 (listed as Z296972134 (3151)), the “MSSA ATCC 25923 MIC” value is 1.6 μg/mL and 4.8 μM. Besides, in data set [1], the “mouse plasma level relative to MIC” value is “inability to reach the MIC over a 5 h time period”. This compound displayed an MIC in data set [2] of 1.6 µg/mL (≈ 4.79 µM). For the same compound, in data set [3], the MIC stood at 50 µg/mL (≈ 150 µM). The compound further registered an MIC in data set [4] of 50 µg/mL (≈ 150 µM). The MIC in the data set with LAC pEPSA5 (LAC pEPSA5, cultured with 1% xylose (Table 6)) was 1.5 µg/mL (≈ 4.49 µM). Besides, the MIC in the data set on LAC pEPSA5 (LAC pEPSA5, growth with xylose +) was 0.78 µg/mL. This compound registered an MIC with LAC pEPSA5 (LAC pEPSA5, growth with xylose −) of 0.78 µg/mL (≈ 2.34 µM). Also, the MIC in the data set on LAC pEPSA5_yceI (growth with xylose +) is >50 µg/mL. For the same compound, the MIC in the data set on LAC pEPSA5_yceI (growth with xylose −) came to 3.1 µg/mL (≈ 9.29 µM). Further, the “resistance versus strain carrying empty vector pEPSA5” value in the data set on LAC pEPSA5_yceI (overnight induction with xylose) was > 64 fold. In the data set on LAC, this compound had an MIC of 1.5 µg/mL (≈ 4.49 µM). Moreover, the MIC against LAC yceI::Tn was 0.78 µg/mL (≈ 2.34 µM). For the same compound, the MIC in the data set on LAC pEPSA5_azoR amounted to 0.39 µg/mL (≈ 1.17 µM). In addition, the MIC against LAC yceI::Tn pCM28_azoR turned out to be 0.78 µg/mL (≈ 2.34 µM). In the data set on LAC yceI::Tn azoR2 pCM28, this compound yielded an MIC of 25 µg/mL (≈ 74.9 µM). Moreover, the MIC in the data set with LAC yceI::Tn azoR3 pCM28 was >50 µg/mL. In data set [5], this compound gave an MIC of 1.5 µg/mL (≈ 4.49 µM).
